Measurements taken from paper PMC6369923 (Journal of immunology (Baltimore, Md. : 1950), 2019).
Ends that are not written are not given here.

How the values were obtained:
[1] = system: MRGPRX4 (HTLA-MRGPRX4 cells); assay: Tango assay; type: cell-based; conditions: nateglinide 30 μM, 16 h, 37°C, three experiments
In short: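 Tango line from HTLA cells (HEK-293T with β-arrestin2-TEV) stably transfected with MRGPRX4-Tango, single-cell cloned, surface FLAG confirmed by flow. Cells plated at 50,000/well on poly-L-lysine in triplicate, antibiotic-free medium, 6 h at 37°C, then agonist 16 h at 37°C; Bright-Glo luminescence. Ca2+ traces: Calcium 6 loading 2 h 37°C, 1 h room-temperature equilibration, FLIPR imaging every 1 s over 5 min.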

[2] = system: MRGPRX4 (HTLA-MRGPRX4 cells); assay: Ca2+ mobilization in HTLA-MRGPRX4 cells; type: cell-based; conditions: nateglinide 30 μM, AG-30/5C 10 μM, compound 48/80 30 μg/mL; FLIPR-Tetra; representative traces
In short: (§1)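 HTLA cells (HEK-293T stably expressing β-arrestin2-TEV) were stably transfected with the MRGPRX2-Tango or MRGPRX4-Tango plasmid, and a single-cell-derived clone was checked for receptor expression by anti-FLAG flow cytometry. Cells were plated at 10^4 per well on collagen and grown 24 h at 37°C, then loaded with Calcium 6 dye for 2 h at 37°C. After 1 h equilibration at room temperature, test compound was added and fluorescence imaged every 1 s for 5 min on FLIPR-Tetra.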

[3] = system: LAD2 cells (human MC line, endogenously expressing MRGPRX2); assay: LAD2 degranulation; type: cell-based; conditions: resveratrol 100 μM, 5 min, 30 min
In short: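 LAD2 cells were grown in StemPro-34 with rhSCF (100 ng/mL), washed, and seeded at 10^4 per well in HEPES buffer with 0.1% BSA. Where used, resveratrol pretreatment was 100 μM for 5 min, followed by stimulation with test compound for 30 min at 37°C. Supernatant or Triton X-100 lysate of unstimulated cells (total) was incubated with 1 mM PNAG for 1 h at 37°C, stopped with carbonate buffer, and read at A405. Result is percent β-hexosaminidase release; three experiments.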

[4] = system: MRGPRX2 (HTLA-MRGPRX2 cells); conditions: cited from earlier work
[5] = system: MRGPRX2 (RBL-2H3 cells stably expressing MRGPRX2); assay: RBL-MRGPRX2 degranulation; type: cell-based
In short: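 RBL-2H3 cells stably expressing MRGPRX2 were kept in 1 mg/mL G418. Cells were seeded at 5 × 10^4 per well and cultured overnight with or without pertussis toxin (100 ng/mL, 16 h), then washed twice into HEPES buffer with 0.1% BSA. Optional resveratrol was 100 μM for 5 min. Cells were stimulated with test compound for 30 min at 37°C, and β-hexosaminidase release was measured with 1 mM PNAG (1 h, 37°C) at A405 as percent of total.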

[6] = system: MRGPRX2 (HTLA-MRGPRX2 cells); assay: Tango assay; type: cell-based; conditions: resveratrol 100 μM, 5 min
In short: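 HTLA cells (HEK-293T expressing β-arrestin2-TEV) stably transfected with MRGPRX2-Tango; single-cell clone, surface FLAG checked by flow. 50,000 cells/well on poly-L-lysine, triplicate, antibiotic-free medium, 6 h at 37°C; resveratrol 100 μM 5 min where used, then agonist 16 h at 37°C; Bright-Glo luminescence. Ca2+: Calcium 6 dye 2 h 37°C, 1 h room temperature, FLIPR read every 1 s for 5 min. Mean ± SEM, three experiments.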

[7] = system: IgE-mediated MC degranulation; conditions: cited from earlier work
[8] = system: MRGPRX2 (HTLA-MRGPRX2 cells); assay: Ca2+ mobilization in HTLA-MRGPRX2 cells; type: cell-based; conditions: compound 48/80 30 μg/mL, AG-30/5C 10 μM, Icatibant 30 μg/mL; FLIPR-Tetra; representative traces
In short: as §1

[9] = system: MRGPRX2 (human MC); conditions: cited from earlier work
[10] = treatment of hereditary angioedema; cited from earlier work
[11] = system: MRGPRX2 (RBL-MRGPRX2 cells); assay: Ca2+ mobilization in RBL-MRGPRX2 cells; type: cell-based; conditions: PTx 100 ng/mL, 16 h, Indo-1, agonist compound 48/80 1 μg/mL, AG-30/5C 1 μM or Icatibant 20 μg/mL, representative traces
[12] = system: MRGPRX2; conditions: LL-37 as agonist; cited from earlier work
[13] = mice; cited from earlier work

CC(C)[C@H]1CC[C@H](C(=O)N[C@H](Cc2ccccc2)C(=O)O)CC1 [nateglinide]
β-arrestin-mediated gene expression via MRGPRX4 (Tango), in words ([1]; AG-30/5C 10 μM, compound 48/80 30 μg/mL): induces β-arrestin-mediated gene expression | increase in β-arrestin-mediated gene expression via MRGPRX4 [1]: > 100 fold | Ca2+ mobilization via MRGPRX4 [2]: causes an increase in Ca^2+ mobilization

Oc1ccc(/C=C/c2cc(O)cc(O)c2)cc1 [resveratrol]
inhibition of Icatibant-induced degranulation, LAD2 ([3]; Icatibant 20 μg/mL): significant (p≤ 0.05 and p≤ 0.001) inhibition | inhibition of compound 48/80- and AG-30/5C-induced degranulation, LAD2 ([3]; compound 48/80 1 μg/mL or AG-30/5C 1 μM): significantly (p ≤0.05, 0.01 and 0.001) reduced degranulation | inhibition of constitutive MRGPRX2-mediated Tango ([4]; NIH Clinical Collection library (NCC-1) screen): inhibitor of constitutive MRGPRX2-mediated Tango | inhibition of Icatibant-induced degranulation, RBL-MRGPRX2 ([5]; resveratrol 100 μM, 5 min, Icatibant 20 μg/mL, 30 min): significant (p≤ 0.05 and p≤ 0.001) inhibition | inhibition of compound 48/80- and AG-30/5C-induced degranulation, RBL-MRGPRX2 ([5]; resveratrol 100 μM, 5 min, compound 48/80 1 μg/mL or AG-30/5C 1 μM, 30 min): significantly (p ≤0.05, 0.01 and 0.001) reduced degranulation | effect on AG-30/5C Tango response ([6]; AG-30/5C 10 μM overnight): no effect on Tango | inhibition of compound 48/80-induced β-arrestin gene expression (Tango) ([6]; compound 48/80 3.0, 10 and 20 μg/mL overnight): significant (p≤ 0.01 and p≤ 0.001) inhibition | inhibition of IgE-mediated MC degranulation [7]: activates sirtuin 1 (sirt1) to inhibit IgE-mediated MC degranulation

Icatibant
β-arrestin-mediated gene expression (literature) ([4]; HTLA cells expressing MRGPRX2-Tango): does not activate β-arrestin-mediated gene expression | effect of pertussis toxin on agonist-induced degranulation ([5]; RBL-MRGPRX2, PTx 100 ng/mL, 16 h, agonist compound 48/80 1 μg/mL or AG-30/5C 1 μM (p ≤ 0.001), or Icatibant 20 μg/mL): completely blocked | peak Ca2+ mobilization, high concentration [8]: induced Ca^2+ mobilization although the peak was much shorter than compound 48/80 | MC degranulation via MRGPRX2 (literature) [9]: promotes MC degranulation via MRPGRX2 | injection site pseudo-allergic drug reaction [10]: injection site pseudo-allergic drug reaction in nearly every patient | effect of pertussis toxin on agonist-induced Ca2+ mobilization [11]: completely blocked Icatibant-induced degranulation but not Ca^2+ mobilization

LL-37
activation of human MC via MRGPRX2 (literature) [9]: activate human MC | receptor phosphorylation, desensitization and internalization [12]: resistant to phosphorylation, desensitization and internalization | vaccine adjuvant activity [13]: safe and effective vaccine adjuvant in mice

human β-defensin 3: host defense peptide (GIINTLQKYYCRVRGGRCAVLSCLPKEEQIGKCSTRGRKCCRRKK; ends and bridges not checked; cysteine pairing not given here; UniProt P81534 23-67, looked up)
effect of PTx on MC degranulation and Ca2+ mobilization (literature) [9]: inhibits MC degranulation in response to host defense peptide, human β-defensin 3 without affecting Ca^2+ mobilization
